Measured values collected from several papers.
pIC50, pKi: −log10 of the molar value.
Target: 5-hydroxytryptamine receptor 2B (HTR2B, Homo sapiens, UniProt P41595)

| Structure (SMILES) | assay | endpoint | result |
| --- | --- | --- | --- |
| CCCC[C@H](NC(=O)[C@H](C)c1c(C)[nH]c2ccc(O)cc12)c1ncc(-c2cc3ccccc3nc2OC)[nH]1 | ligand displacement | pIC50 | 6.13 |
| Cc1ccc2cccc(N3CCN(CCCCOc4ccc5sc(C(C)C)nc5c4)CC3)c2n1 | cell-free assay, radioligand | pKi | 7.37 |
| CCOC(=O)[C@@]12C[C@@H]1[C@@H](n1cnc3c(N[C@H](C4CCC4)C4CC4)nc(I)nc31)[C@H](O)[C@@H]2O | calcium signal, antagonist | Kb | 1.74 nM |
| CCOCc1nc(O)c(-c2nnc(Cc3ccc(Cl)cn3)o2)c(O)c1-c1c(OC)cccc1OC | ligand displacement, radioligand | pIC50 | < 4.52 |
| COCCN(CCOC)C(=O)[C@@]12C[C@@H]1[C@@H](n1cnc3c(NC(C4CC4)C4CC4)nc(Cl)nc31)[C@H](O)[C@@H]2O | ligand displacement, radioligand | pKi | 5.91 |
| Cc1cc(NC(=O)Nc2ccc3c(ccn3C)c2)sn1 | ligand displacement, radioligand | pIC50 | 6.80 |
| CC(C)c1nc2cc(OCCCCN3CCN(c4cccc5c4OCCO5)CC3)ccc2s1 | cell-free assay, radioligand | pKi | 7.49 |
| CNC(=O)[C@@]12C[C@@H]1[C@@H](n1cnc3c(NCCc4ccccc4)nc(I)nc31)[C@H](O)[C@@H]2O | cell-free assay, radioligand | pKi | 6.93 |
| O=C1c2ccccc2CCN1CCCCN1CCN(c2cccc(Cl)c2Cl)CC1 | ligand displacement, radioligand | pKi | 8.74 |
| CCCCN1CCC(COC(=O)c2ccc(N)c(OCF)c2)CC1 | cell-free assay, radioligand | pKi | < 5.00 |
